A selection: hits, their analogues and other compounds. The true share with any hit is near 3.1%.
MPTP inh: blocks calcium-induced mitochondrial swelling; isolated mouse mitochondria, Ca2+ swelling absorbance, 30 min; inhibition, % at 10 µM; actives 1.4% (n = 360,000);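 active means inhibition of 50% or more, scaled per plate between neutral and stimulator controls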;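 further: 0% = DMSO wells given calcium and 100% = 1 mM EGTA wells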
aDG glyco up: increases alpha dystroglycan glycosylation. AID 624168. actives 0.22% (n = 360,000). Pro5-aDG cells, alpha-DG glycosylation AlphaScreen (IIH6); 0% Pro5, 100% B10-LARGE cell signal. activation, % at 10 µM;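 active means activation of at least 8% versus controls, or a plate z-score of at least 8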;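 further: Pro5 are CHO cells carrying HIG-tagged alpha-DG that lacks glycosylation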
ADAM17 inh: inhibitors of human ADAM17; P78536; recombinant ADAM17, EDANS/DABCYL FRET peptide cleavage; inhibition, % at 6.95 µM; actives 0.83% (n = 370,000); AID 720648;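 active means inhibition above the mean of compounds lying between control limits plus 3 SD, set per campaign, cut at about 8.5% in these data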;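 further: 0% = DMSO-only wells as the low control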
Target sequence (P78536 215-824 limits assumed): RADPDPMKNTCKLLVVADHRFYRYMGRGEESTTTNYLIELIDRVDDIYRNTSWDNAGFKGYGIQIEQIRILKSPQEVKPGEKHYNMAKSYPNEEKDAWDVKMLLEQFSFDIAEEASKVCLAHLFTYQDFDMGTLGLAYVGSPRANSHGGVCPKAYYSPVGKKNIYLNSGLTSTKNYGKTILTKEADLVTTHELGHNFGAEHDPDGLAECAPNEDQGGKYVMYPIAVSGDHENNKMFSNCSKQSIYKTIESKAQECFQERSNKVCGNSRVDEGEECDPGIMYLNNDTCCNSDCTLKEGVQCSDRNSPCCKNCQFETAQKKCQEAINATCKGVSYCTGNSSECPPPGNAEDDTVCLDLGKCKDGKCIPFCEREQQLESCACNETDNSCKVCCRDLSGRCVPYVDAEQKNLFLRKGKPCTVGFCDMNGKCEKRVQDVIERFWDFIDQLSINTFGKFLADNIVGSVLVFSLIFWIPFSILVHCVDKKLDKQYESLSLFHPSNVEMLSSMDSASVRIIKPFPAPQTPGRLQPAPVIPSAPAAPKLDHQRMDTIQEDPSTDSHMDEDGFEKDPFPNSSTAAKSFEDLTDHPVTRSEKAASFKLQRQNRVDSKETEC
Hep lipid drop: hepatic lipid droplet formation modulation; AML12 mouse hepatocytes, oleate lipid droplets, BODIPY imaging; inhibition, % at 6.5 µM; actives 0.4% (n = 240,000);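 active means lipid droplet intensity inhibited by at least 50%, with more than 500 cells counted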
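Test system: AML12 mouse liver cells; schedule: overnight exposure; technique: high-content imaging of BODIPY-stained droplets and DAPI nuclei; read-out: % inhibition of corrected integrated BODIPY droplet signal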
ADAM10 inh: inhibitors of human ADAM10; O14672; recombinant ADAM10, EDANS/DABCYL FRET peptide cleavage, 3 h; inhibition, % at 7 µM; actives 0.62% (n = 370,000);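 active means inhibition above a per-campaign cutoff equal to the mean of compounds falling between control-based bounds plus 3 SD, cut at about 20% in these data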;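 further: 0% = DMSO wells while the 100% control is not disclosed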
V-ATPase pHluor: alters yeast V-ATPase proton transport | response, % at 10 µM | S. cerevisiae, pHLuorin cytosolic pH fluorescence | actives 0.37% (n = 350,000) | AID 504577; in the data active means response mostly above about 7.3%, no sharp cut-off; inactive means mostly below about 5.4%; further: actives read high
* marks the source's active call; other numbers are inactive results; i = inactive; nt = no result given; ! = a repeat was not active.

SMILES	MPTP inh	aDG glyco up	ADAM17 inh	Hep lipid drop	ADAM10 inh	V-ATPase pHluor
Cn1ccnc1CN1CCC[C@]2(CC[C@H](CCC#N)O2)C1	nt	nt	0	nt	2	nt
Cc1ccccc1NC(=O)OCCN1CCCC12CCC(c1ccccc1)CC2 (stereo unspecified)	nt	nt	2	nt	7	nt
CCOc1ccc(-n2c(SCC(=O)Nc3cc4oc5ccccc5c4cc3OC)nnc2-c2cccc(Cl)c2)cc1	nt	nt	1	nt	3	nt
CCc1c(C)nc2ncnn2c1NC1CCCc2ccccc21 (stereo unspecified)	5	0	-2	4	1	13*
O=C(CSc1nnc(-c2ccco2)n1Cc1ccco1)c1ccc([N+](=O)[O-])cc1	nt	nt	2	nt	9	nt
COC(=O)Cc1c(C)c2ccc(OC(=O)c3ccccc3)cc2oc1=O	1	0	i	-4	i	20*
C=CCN1C(=O)/C(=C/c2ccc(O)c(OC)c2)S/C1=N/c1nccs1	-9	0	8	32	22*	3
COc1ccc2[nH]c(C(=O)N(Cc3ccccn3)Cc3ccccn3)cc2c1	2	0	-53	13	-162	37*
CCC(C)Sc1cccc(-c2nc3cc(C)ccn3c2NC2CCCCC2)c1 (stereo unspecified)	30	15*!	-59	nt	-254	-5
COc1ccc(/C=C2\CCCC3C2=NN(C(=O)COC(=O)CNC(=O)c2ccccc2)C3c2ccc(OC)cc2)cc1 (stereo unspecified)	4	0	4	-1	21*	1
CCOC(=O)c1c(C)[nH]c(N=Nc2ccc(C)cc2)c1C	4	0	15*	22	10	-1
COc1ccc2c(c1)CNC2CS(=O)(=O)NC1CCCC1 (stereo unspecified)	nt	nt	-15	nt	-60	nt
COc1ccc(-c2nc(CN3CCC(C(=O)NC4CCCc5ccccc54)CC3)c(C)o2)cc1OC (stereo unspecified)	2	0	-5	nt	-11	13*
O=C(COC(=O)CN=C1NS(=O)(=O)c2ccccc21)Nc1ccccc1OC(F)F	0	0	3	2	10	15*
CCOc1ccc(N(CC(=O)NCc2ccco2)C(=O)CCC(=O)Nc2nccs2)cc1	0	0	1	0	5	0
CN1C(=O)C(=O)N2C(=C[C@]3(c4c[nH]c5ccccc45)c4ccccc4N[C@H]23)C1=O	nt	nt	-6	nt	-5	nt
O=C(OCc1cn(Cc2ccc(Cl)cc2)nn1)N1CCCC1	nt	nt	-2	nt	0	nt
CN(C)c1ccc(C(O)c2cc3ccccc3s2)cc1 (stereo unspecified)	1	2	10*	nt	13	1
CN(CC(=O)Nc1cccc(F)c1)C(=O)c1cccc(-n2cccc2)c1	-1	0	-1	nt	-14	-2
O=C1C(=Cc2cn(-c3ccccc3)nc2-c2ccc(OCc3ccccc3)cc2)SC(=S)N1CCS(=O)(=O)O	2	2	5	nt	29*	nt
COc1ccc(Oc2c(Cl)cnn(CC(=O)C(c3ccccc3)c3ccccc3)c2=O)cc1	nt	nt	-6	nt	-8	nt
O=c1cc(-c2ccccc2)nc2nc(CCc3ccccc3)[nH]n12	2	0	-3	6	-5	16*
CCCCN1CN2Cc3ccc(C)cc3C2CS1(=O)=O (stereo unspecified)	nt	nt	-5	nt	-9	nt
N#CC(C#N)=C1C=C2C=C(N3CCCCC3)CCC2CC1 (stereo unspecified)	nt	nt	nt	-13	nt	nt
CCN(CC)C(=O)CC[C@H]1CC[C@]2(CCCN(Cc3cccc4ccccc34)C2)O1	nt	nt	0	nt	4	nt
SMILES	MPTP inh	aDG glyco up	ADAM17 inh	Hep lipid drop	ADAM10 inh	V-ATPase pHluor
COc1ccc(NC(=O)COC(=O)c2cc3c(s2)CCC3)cc1	0	9.7*	nt	nt	nt	2
C=C1C(C(=O)N2CCN(C)CC2)C1C(=O)N1CCN(C)CC1 (stereo unspecified)	0	0	6	nt	12	13*
CCN(CC)S(=O)(=O)c1ccc2oc(C(=O)NCc3ccc(F)cc3)c(C)c2c1	2	1	8.8*	3	22*	4
COc1ccc2c(c1)OC13CCCCC1C2C(C(=O)c1ccccc1)C(=O)N3 (stereo unspecified)	1	0	-2	nt	-7	20*
COC(=O)[C@H](C(C)C)N(CCCc1cn(Cc2ccc(C)cc2)nn1)S(=O)(=O)c1ccccc1Br	nt	nt	1	nt	8	nt
O=C(CCN1C(=O)/C(=C/c2ccccc2)SC1=S)NNC(=O)c1ccncc1	7	0	-2	1	-1	-3
Cc1nc(N2CCN(C(c3ccccc3)c3ccccc3)CC2)[nH]c(=O)c1C	5	0	-5	nt	-4	0
O=C(Nc1cccc(S(=O)(=O)Nc2ccccc2F)c1)c1ccco1	1	0	-2	nt	-13	1
Cn1c(=O)c2cc(S(=O)(=O)NCCC(=O)NCCc3ccc(Cl)cc3)ccc2n(C)c1=O	-2	0	-2	nt	-2	22*
Cc1ccccc1CN1CCCCC(NC(=O)C2CCCCC2)C1=O (stereo unspecified)	nt	nt	-1	nt	2	nt
Cc1ccc(Nc2nc(-c3sc(N)nc3C)cs2)cc1	0	0	1	-7	-1	14*
CCN(CC)c1ccc(C(=C2C=CC(=[N+](CC)CC)C=C2)c2ccccc2)cc1	-9	-1	4	nt	-16	-1
C=CCNC1CCC12CCC(c1ccccc1)CC2 (stereo unspecified)	nt	nt	-3	nt	-5	nt
C=CCNC(=O)NC[C@@]1(C(=O)OC)CC(=O)N(C)[C@@H]1c1ccccc1	nt	nt	-2	nt	-2	nt
O=C(Nc1ccccc1)Nc1nc2ncccn2c1-c1ccc(F)c(F)c1	nt	nt	-28	nt	-89	nt
O=C(NCCCc1ccccc1)[C@H](Cc1c[nH]c2ccccc12)NC1(C(=O)NCCc2c[nH]c3ccccc23)CCOCC1	nt	nt	7	nt	12	nt
COC(=O)[C@]12C[C@H](CC(=O)NCc3ccc(OC)c(OC)c3)C(=O)N(CCc3ccc(OC)c(OC)c3)C1=C[C@H](C(C)C)O[C@@H]2C1CC1	nt	nt	-4	nt	-4	nt
C[C@H]1[C@@H](NCc2cccs2)CC[C@@]23CCCN2C(=O)CCC[C@@H]13	nt	nt	-3	nt	1	nt
O=C(Nc1ccc2c(c1)CCC2)c1cc(S(=O)(=O)N2CCN(c3ccccc3)CC2)ccc1Cl	2	0	7	0	22*	3
Cc1nn(-c2ccccc2)c(C)c1CNC(=O)c1ccc(S(=O)(=O)NCc2ccco2)cc1	-2	0	-1	nt	-15	20*
O=C(NCCc1c[nH]c2ccccc12)OCc1cn(Cc2ccccc2C(F)(F)F)nn1	nt	nt	0	nt	6	nt
NS(=O)(=O)c1cccc(NC(=O)COC(=O)C2CCCCC2)c1	0	0	-3	15	1	0
